Measurements taken from ChEMBL document CHEMBL5038578, “Design, Synthesis, and Biological Evaluation of Peptidomimetic Aldehydes as Broad-Spectrum Inhibitors against Enterovirus and SARS-CoV-2” (J Med Chem, 2022).

Key:
Enterovirus A71 = assay: Antiviral activity against Human enterovirus 71 BrCr infected in human RD cells assessed as reduction in virus-induced cytopathic effect incubated for 4 days by MTS/PMS assay; type: functional, organism-based; settings: Enterovirus A, 96 h
In short: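 RD cells (2.5 × 10^4/well) adhered overnight, then infected with EV71 BrCr and given serial compound dilutions. Incubated 4 days, until full CPE in virus controls. Viability by MTS/PMS, absorbance at 498 nm after 1–2 h at 37 °C. Normalised to infected and uninfected untreated controls; EC50 by curve fitting.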

[1] = Inhibition of Human enterovirus 71 3C-like protease expressed in Escherichia coli BL21 (DE3) cells using Dacyl-KTSAVLQSGFRKMEEdans as fluorogenic substrate incubated for 10 mins by FRET assay; design: species or system Enterovirus A71
In short: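 EV71 3Cpro expressed with N-terminal His-SUMO2 tag, tag cut by SENP2, then purified on Ni-NTA, Q-Sepharose and Superdex200. Enzyme at 5 μM final, preincubated 10 min with serial compound dilutions in 25 mM Tris pH 8.0, 150 mM NaCl, 10% glycerol. Fluorescence read at ex 340/em 490 nm. IC50 (mean ± SD, ≥3 experiments) by nonlinear regression.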

[2] = Cytotoxicity against human RD cells assessed as reduction in cell viability measured after 4 days by MTS/PMS assay; type: toxicity, cell-based; settings: time 4 day
enterovirus D68 = assay: Antiviral activity against Human enterovirus 68 infected in HeLa cells assessed as reduction in virus-induced cytopathic effect incubated for 4 days by MTS/PMS assay; type: functional, organism-based; settings: Enterovirus D, 96 h
rhinovirus A2 = assay: Antiviral activity against wild type Rhinovirus-A02 infected in HeLa cells assessed as reduction in virus-induced cytopathic effect incubated for 3 days by MTS/PMS assay; type: functional, cell-based; settings: Rhinovirus A, 72 h
Coxsackievirus B3 = assay: Antiviral activity against Human coxsackievirus B3 infected in Vero cells assessed as reduction in plaque formation treated 2 hrs post viral infection and measured 3 to 4 days post-infection by Giemsa staining based plaque reduction assay; type: functional, organism-based; settings: Enterovirus B
Coxsackievirus A21 = assay: Antiviral activity against Human coxsackievirus A21 infected in HeLa cells assessed as reduction in virus-induced cytopathic effect incubated for 3 days by MTS/PMS assay; type: functional, organism-based; settings: Enterovirus C, 72 h
rhinovirus B14 = assay: Antiviral activity against wild type Human rhinovirus B14 infected in HeLa cells assessed as reduction in virus-induced cytopathic effect incubated for 3 days by MTS/PMS assay; type: functional, organism-based; settings: Rhinovirus B, 72 h
[3] = Inhibition of SARS-CoV2 3C-like protease expressed in Escherichia coli BL21 (DE3) cells using Mca-AVLQSGFR-Lys(Dnp)-Lys-NH2 as fluorogenic substrate incubated for 10 mins by FRET assay; design: species or system Severe acute respiratory syndrome coronavirus 2
SARS-CoV-2 = assay: Antiviral activity against SARS Cov-2 infected in Vero E6 cells assessed as reduction in viral RNA replication measured 24 hrs post infection by qRT-PCR analysis; type: functional, organism-based; settings: Severe acute respiratory syndrome coronavirus 2, Vero C1008, 24 h
[4] = Cytotoxicity against African green monkey Vero E6 cells assessed as reduction in cell viability incubated for 24 hrs by CCK8 assay; type: toxicity, cell-based, Vero C1008; settings: chlorocebus sabaeus
In short: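 Vero E6 cells (2 × 10^4/well) exposed to graded compound concentrations for 24 h. Relative surviving cell number measured by CCK-8.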

Compound	EC50 (Enterovirus A71)	IC50 [1]	CC50 at 96 h [2]	EC50 (enterovirus D68)	EC50 (rhinovirus A2)	EC50 (Coxsackievirus B3)	EC50 (Coxsackievirus A21)	EC50 (rhinovirus B14)	IC50 [3]	EC50 (SARS-CoV-2)	CC50 at 24 h [4]
O=C[C@H](C[C@@H]1CCNC1=O)NC(=O)[C@H](Cc1ccccc1)NC(=O)c1cnc2ccccc2n1	0.14 µM	3.6 µM	> 100 µM								
O=C[C@H](C[C@@H]1CCNC1=O)NC(=O)[C@H](Cc1ccccc1)NC(=O)c1ccc2[nH]ccc2c1	0.69 µM	3.83 µM	> 100 µM								
O=C[C@H](C[C@@H]1CCNC1=O)NC(=O)[C@H](Cc1ccccc1)NC(=O)/C=C/c1ccccc1	0.1 µM	4.57 µM	> 100 µM	0.08 µM	6.6 µM	15.9 µM	1.73 µM	1.19 µM			
Cc1cc(C(=O)N[C@@H](Cc2ccccc2)C(=O)N[C@H](C=O)C[C@@H]2CCNC2=O)no1	0.32 µM	2.09 µM	> 100 µM								
O=C[C@H](C[C@@H]1CCNC1=O)NC(=O)[C@H](Cc1ccccc1)NC(=O)C1=Cc2cc(Cl)ccc2OC1	0.07 µM	4.34 µM	16.4 µM						0.12 µM	0.25 µM	299 µM
O=C[C@H](C[C@@H]1CCNC1=O)NC(=O)[C@H](Cc1ccccc1)NC(=O)c1ccc2ccccc2n1	0.12 µM	13 µM	> 100 µM						0.14 µM	0.43 µM	627 µM
O=C(/C=C/c1ccccc1)N[C@@H](Cc1ccccc1)C(=O)N[C@H](/C=C/C(=O)OCc1ccccc1)C[C@@H]1CCNC1=O	3.1 µM	2.06 µM	> 100 µM								
CCOC(=O)/C=C/[C@H](C[C@@H]1CCNC1=O)NC(=O)[C@H](Cc1ccc(F)cc1)NC(=O)[C@@H](NC(=O)c1cc(C)on1)C(C)C	0.011 µM	1.89 µM	> 100 µM								
COC(=O)/C=C/[C@H](C[C@@H]1CCNC1=O)NC(=O)[C@H](Cc1ccccc1)NC(=O)/C=C/c1ccccc1	1.21 µM	1.73 µM	> 100 µM	0.1 µM	1.68 µM	77.7 µM	3.62 µM	1.65 µM			
O=C[C@H](C[C@@H]1CCNC1=O)NC(=O)[C@H](Cc1ccccc1)NC(=O)c1cncc(F)c1	0.47 µM	2.02 µM	> 100 µM								
O=C[C@H](C[C@@H]1CCNC1=O)NC(=O)[C@H](Cc1ccccc1)NC(=O)c1cc2ccccc2o1	0.093 µM	2.44 µM	> 100 µM						0.08 µM	0.49 µM	> 1000 µM
Cc1nc2ccccc2nc1C(=O)N[C@@H](Cc1ccccc1)C(=O)N[C@H](C=O)C[C@@H]1CCNC1=O	0.37 µM	3.04 µM	> 100 µM						0.065 µM	0.44 µM	603 µM
